According to PubChem BioAssay:
Inconclusive results are not listed.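 How the source made its calls, unless noted: active means inhibition over a set limit, the all-compound mean plus 3 SD, in both replicate runs; inconclusive means over that limit in just one replicate run; inactive means at or under that limit in both runs.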

Tests used:
[1] = OD615 S. cerevisiae growth inhibition, permissive medium, pilot counter-assay, permissive growth control for S. cerevisiae lifespan shortening project (AID 705;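 active means growth inhibition above 25% in both replicates, a cutoff set 3 SD above the mean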); conditions: OD615, 24 h, at 10 µM, hits give high values
How it was run: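 System: Engineered DeaD yeast | Buffer or medium: SC raffinose/galactose permissive medium | Doses: 10 µM single dose, 0.25% DMSO | Times: 24 h exposure, 30 °C | Measured by: OD615 turbidity read | Read-out: Yeast growth inhibition indicated by reduced 24 h OD615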

[2] = Restrictive medium S. cerevisiae growth inhibition, OD615, pilot screen of yeast lifespan reduction project, restrictive growth control (AID 706;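 active means growth inhibition above a set limit, 3 SD over mean compound inhibition, in both replicates, cut at about 43% in these data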;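 further: modified DeaD lifespan yeast strain shifted to restrictive glucose medium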); conditions: OD615, 48 h, at 10 µM, hits give high values
How it was run: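 Assay system: engineered S. cerevisiae DeaD strain; Buffer or medium: CSMM-D glucose medium; Dosing: 10 µM compound, 0.25% DMSO; Times: cell pre-growth 4 h, compound exposure 48 h, 30 °C; Detection: absorbance (optical density) measured at 615 nm.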

[3] = viability gain of MRP-1-high H69AR cells under doxorubicin, pilot screen, MRP-1 activator project, CellTiter-Glo, duplicate (AID 807;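 active means viability increase at or above a cutoff of the median across tested compounds plus 3 SD, cut at about 8.5% in these data, passing the limit was not always enough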;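 further: compound pretreatment 18-22 h then 72 h combined with doxorubicin; 0% = doxorubicin alone and 100% = vehicle without doxorubicin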); conditions: H69AR viability with doxorubicin, CellTiter-Glo luminescence; at 10 µM; hits give high values
[4] = growth suppression of beta-catenin knockout HCT116, pilot screen, human colon tumor cells (AID 823;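 active means cell viability at or below a set limit in both duplicate runs, the limit being the all-compound median minus 4 SD, cut at about 23% in these data, passing the limit was not always enough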;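 further: 0% = wells killed by 20 µM Hyamine and 100% = untreated DMSO cell wells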); conditions: CellTiter-Glo, 60 h, at 10 µM, hits give low values
[5] = growth suppression of PTEN-deleted HCT116, pilot screen, cell-based, HCT116 clonal line, CellTiter-Glo (AID 824;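 active means viability at or below 27.92% in each of two runs, the all-compound median minus 4 SD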;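 further: 0% = 20 µM Hyamine control and 100% = vehicle cell control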); conditions: 60 h, at 10 µM, hits give low values
[6] = inhibitors of the yeast RAM network, pilot screen, dse1pr::URA3 reporter, 5-FOA selection (AID 869);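 further: 0% = DMSO wells with no growth and 100% = 10 µM 1-NA-PP1 with full growth; RAM network block rescues cells from 5-FOA so hits raise OD615 growth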; conditions: S. cerevisiae dse1pr::URA3 5-FOA growth, OD615, 2 d; at 10 µM; hits give high values; strain carries analog-sensitive mutant Cbk1 kinase
[7] = RAM signaling pathway blockade in yeast – S. cerevisiae, Pdr1DBD-CYC8 efflux-inhibited sensitized strain, primary screen (AID 1298;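 active means RAM network inhibition above 8.4% in each of two replicates, 3 SD over the compound average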;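 further: 0% = DMSO untreated cells without growth and 100% = 10 µM 1-NA-PP1 full growth; higher means more yeast growth rescued from 5-FOA killing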); conditions: S. cerevisiae cbk1-as DSE1-URA3 strain, 5-FOA growth OD615, 2 d; at 50 µM; hits give high values

COC(=O)c1ccc(-c2nc(-c3cccs3)no2)cc1
inactive: growth inhibition [1] 11.1% | growth inhibition [2] 10.5% | viability increase [3] -5.21% | viability [4] 84.1% | viability [5] 76.7% | inhibition [6] 2.32% | RAM network inhibition [7] 0.79%

CCCc1c(C(=O)OCC)[nH]c2c1C(=O)CCC2
inactive: growth inhibition [1] 1.82% | growth inhibition [2] 2.14% | viability increase [3] -2.07% | viability [4] 107% | viability [5] 95.3% | inhibition [6] 1.46% | RAM network inhibition [7] 2.61%

C=CCSc1nc2c(c(=O)[nH]c(=O)n2C)n1Cc1ccc(C)cc1
inactive: growth inhibition [1] -12.1% | growth inhibition [2] -7.22% | viability increase [3] -3.38% | viability [4] 90.1% | viability [5] 86.4% | inhibition [6] 2.6% | RAM network inhibition [7] 7.02%

CC(=O)Nc1ccc(C(=O)c2ccccc2)cc1
inactive: growth inhibition [1] 8.43% | growth inhibition [2] 6.52% | viability increase [3] -1.14% | viability [4] 95.4% | viability [5] 92.5% | inhibition [6] 0.97% | RAM network inhibition [7] 0.62%

O=C(O)C1(P(=O)(c2ccccc2)c2ccccc2)CCC1
inactive: growth inhibition [1] -13.9% | growth inhibition [2] -5.79% | viability increase [3] -0.11% | viability [4] 99.6% | viability [5] 99.3% | inhibition [6] 1.34% | RAM network inhibition [7] 3.04%

Cc1occc1C(=O)NC1CCCCCC1
inactive: growth inhibition [1] -17.9% | growth inhibition [2] -9.95% | viability increase [3] -0.64% | viability [4] 95.5% | viability [5] 96.6% | inhibition [6] -0.355% | RAM network inhibition [7] -0.22%

COc1ccc(CCNC(=O)c2c(O)c3c([nH]c2=O)CCCC3)cc1
inactive: growth inhibition [1] -0.92% | growth inhibition [2] -15.2% | viability increase [3] -0.72% | viability [4] 97.1% | viability [5] 90% | inhibition [6] 1.77% | RAM network inhibition [7] 4.09%

COc1ccccc1CNC(=O)C1COc2ccccc2O1 (stereo unspecified)
inactive: growth inhibition [1] -13.9% | growth inhibition [2] -2.38% | viability increase [3] 0.65% | viability [4] 98.8% | viability [5] 88.5% | inhibition [6] 2.73% | RAM network inhibition [7] 2.77%

CCOC(=O)c1sc(NC(=O)c2ccco2)nc1C
inactive: growth inhibition [1] -9.56% | growth inhibition [2] -2.94% | viability increase [3] -1.31% | viability [4] 94.5% | viability [5] 91.8% | inhibition [6] 1.66% | RAM network inhibition [7] 3.98%

O=C(O)CCc1ccc(-c2cccs2)n1-c1ccc(C(=O)O)cc1
inactive: growth inhibition [1] -3.21% | growth inhibition [2] 3.42% | viability increase [3] -0.51% | viability [4] 98.7% | viability [5] 93.5% | inhibition [6] 2.39% | RAM network inhibition [7] -0.68%

CCOC(=O)C(C)Sc1ncnc2nc[nH]c12 (stereo unspecified)
inactive: growth inhibition [1] -1.5% | growth inhibition [2] -25.9% | viability increase [3] -1.35% | viability [4] 98.8% | viability [5] 99.2% | inhibition [6] 1.11% | RAM network inhibition [7] 3.25%

COc1c(C)cc(Br)cc1C(=O)Nc1cccc(-c2nc3ncccc3o2)c1
inactive: growth inhibition [1] -0.485% | growth inhibition [2] 15% | viability increase [3] -4.84% | viability [4] 55.6% | viability [5] 46.5% | inhibition [6] 2.24% | RAM network inhibition [7] 7.82%

COC(=O)c1cc(-c2ccc3c(c2)OCO3)nc2ccccc12
inactive: growth inhibition [1] -14.1% | growth inhibition [2] -4.56% | viability increase [3] -0.1% | viability [4] 73.6% | viability [5] 76.3% | inhibition [6] 3.49% | RAM network inhibition [7] 8.14%

O=C(Nc1ccc(N2CCOCC2)c(Cl)c1)C1CCCCC1
inactive: growth inhibition [1] 1.5% | growth inhibition [2] 4.29% | viability increase [3] -2.1% | viability [4] 97.6% | viability [5] 94.8% | inhibition [6] 0.18% | RAM network inhibition [7] 3.22%

Cc1c(C(=O)NCc2cccnc2)sc2nc(-c3ccccc3)cn12
inactive: growth inhibition [1] -4.69% | growth inhibition [2] 8.62% | viability increase [3] 0.16% | viability [4] 101% | viability [5] 89.5% | inhibition [6] 2.61% | RAM network inhibition [7] 7.67%

COCC(=O)Nc1ccc(C(N)=O)cc1
inactive: growth inhibition [1] -13.6% | growth inhibition [2] -6.43% | viability increase [3] -0.44% | viability [4] 96.5% | viability [5] 95.3% | inhibition [6] 1.91% | RAM network inhibition [7] 7.41%

Cn1c(=O)oc2cc(S(=O)(=O)N3CCC(C(=O)N4CCN(c5ccccc5)CC4)CC3)ccc21
inactive: growth inhibition [1] 0.31% | growth inhibition [2] 3.94% | viability increase [3] -2.78% | viability [4] 94.6% | viability [5] 93.1% | inhibition [6] -0.21% | RAM network inhibition [7] 7.13%

CCCN(CCC(=O)Nc1ccccc1F)CC1CC1
inactive: growth inhibition [1] -12.8% | growth inhibition [2] -18.1% | viability increase [3] -1.44% | viability [4] 99.1% | viability [5] 95.3% | inhibition [6] 0.64% | RAM network inhibition [7] -0.31%

Cc1ccc(C(=O)c2cc3c(cc2N)OCCO3)cc1
inactive: growth inhibition [1] -11.6% | growth inhibition [2] -21.8% | viability increase [3] -3.61% | viability [4] 91.2% | viability [5] 89.2% | inhibition [6] 0.27% | RAM network inhibition [7] 3.36%

Cc1cccc(-c2noc(CCc3ccccc3)n2)c1
inactive: growth inhibition [1] -13.3% | growth inhibition [2] -12% | viability increase [3] 0.39% | viability [4] 102% | viability [5] 98.1% | inhibition [6] 1.13% | RAM network inhibition [7] 2.14%

Cc1sc2ncnc(NCCCO)c2c1C
inactive: growth inhibition [1] -16.1% | growth inhibition [2] -8.24% | viability increase [3] -1.72% | viability [4] 103% | viability [5] 90.5% | inhibition [6] 0.945% | RAM network inhibition [7] 5.49%

COc1ccc(NC(=O)Nc2ccc(OCC(=O)N3CCOCC3)cc2)cc1OC
inactive: growth inhibition [1] -13% | growth inhibition [2] -1.38% | viability increase [3] -2.34% | viability [4] 88.4% | viability [5] 90.5% | inhibition [6] 0.595% | RAM network inhibition [7] 0.11%

COc1ccccc1-c1nnc(SCC(=O)N2CCOCC2)o1
inactive: growth inhibition [1] -12.5% | growth inhibition [2] 0.015% | viability increase [3] -3.69% | viability [4] 93.8% | viability [5] 95.7% | inhibition [6] 1.75% | RAM network inhibition [7] 2.61%
